The source made the active and inactive calls. The rule behind the calls is not given here.
What was measured:
Mus musculus [1] = assay: Antiepileptic activity in Swiss albino mouse assessed as protection against maximal-electric shock-induced seizures at 300 mg/kg, ip measured after 4 hrs; format: functional, organism-based; design: dose 300 mg/kg
Outline: (§1)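 Male Swiss albino mice (18–25 g), compounds given ip at 30, 100 and 300 mg/kg. Seizures induced by maximal electroshock (MES) or subcutaneous pentylenetetrazole (scPTZ). Protection scored at 0.5 and 4.0 h after dosing.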

Mus musculus [2] = assay: Antiepileptic activity in Swiss albino mouse assessed as protection against maximal-electric shock-induced seizures at 300 mg/kg, ip measured after 0.5 hrs; format: functional, organism-based; design: dose 300 mg/kg; outline: as §1
Mus musculus [3] = assay: Antiepileptic activity in ip dosed Swiss albino mouse assessed as protection against scPTZ-induced seizures after 4 hrs; format: functional; conditions: read-out: MED; outline: as §1
Mus musculus [4] = assay: Neurotoxicity against ip dosed Swiss albino mouse after 0.5 hrs by rotarod test; format: toxicity, organism-based; conditions: in vivo
Outline: (§2)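 Acute neurotoxicity tested by rotorod in male Swiss albino mice (18–25 g) given 30, 100 or 300 mg/kg ip. Read at 0.5 and 4.0 h post-dose. Result is the minimal dose causing toxicity in half or more of the animals; a dash means none up to 300 mg/kg.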

Rattus norvegicus [5] = assay: Antiepileptic activity in Wistar rat assessed as protection against scSTY-induced seizures at 300 mg/kg, ip measured after 4 hrs; format: functional, organism-based; design: dose 300 mg/kg
Outline: (§3)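 Male Wistar rats (100–150 g), compounds given ip at 30, 100 and 300 mg/kg. Seizures induced by subcutaneous strychnine (scSTY). Activity read 0.5 and 4.0 h after dosing. Reported as the minimal dose active in at least half of the animals; a dash means no activity at 300 mg/kg.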

Rattus norvegicus [6] = assay: Antiepileptic activity in Wistar rat assessed as protection against scSTY-induced seizures at 300 mg/kg, ip measured after 0.5 hrs; format: functional, organism-based; design: dose 300 mg/kg; outline: as §3
Mus musculus [7] = assay: Antiepileptic activity in Swiss albino mouse assessed as protection against scPTZ-induced seizures at 300 mg/kg, ip measured after 0.5 hrs; format: functional, organism-based; design: dose 300 mg/kg; outline: as §1
Rattus norvegicus [8] = assay: Antiepileptic activity in ip dosed Wistar rat assessed as protection against scSTY-induced seizures after 4 hrs; format: functional; conditions: read-out: MED; outline: as §3
Mus musculus [9] = assay: Antiepileptic activity in ip dosed Swiss albino mouse assessed as protection against maximal-electric shock-induced seizures after 4 hrs; format: functional; conditions: read-out: MED; outline: as §1
Mus musculus [10] = assay: Antiepileptic activity in ip dosed Swiss albino mouse assessed as protection against maximal-electric shock-induced seizures after 0.5 hrs; format: functional; conditions: read-out: MED; outline: as §1
Rattus norvegicus [11] = assay: Antiepileptic activity in Wistar rat assessed as GABA level in cerebellum per 100 mg at 100 mg/kg ip after 2 hrs (reference value: 23.48+/- 2.48 ug); format: functional; conditions: route intraperitoneal
Rattus norvegicus [12] = assay: Antiepileptic activity in Wistar rat assessed as GABA level in medulla oblangata per 100 mg at 100 mg/kg ip after 2 hrs (reference value: 31.86 +/- 4.65 ug); format: functional, Medulla oblongata; conditions: route intraperitoneal
Rattus norvegicus [13] = assay: Antiepileptic activity in Wistar rat assessed as GABA level in midbrain per 100 mg at 100 mg/kg ip after 2 hrs (reference value: 35.42 +/- 2.14 ug); format: functional; conditions: route intraperitoneal
Rattus norvegicus [14] = assay: Neurotoxicity in Wistar rat at 30 mg/kg, po measured at 4 hrs by rotarod test; format: toxicity, organism-based; design: dose 30 mg/kg, route oral; conditions: in vivo
Outline: (§4)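 Neurotoxicity assessed in Wistar rats (100–150 g) after a 30 mg/kg oral dose, read at 0.25, 0.5, 1, 2 and 4 h.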

Rattus norvegicus [15] = assay: Neurotoxicity in Wistar rat at 30 mg/kg, po measured at 2 hrs by rotarod test; format: toxicity, organism-based; design: dose 30 mg/kg, route oral; conditions: in vivo; outline: as §4
Rattus norvegicus [16] = assay: Neurotoxicity in Wistar rat at 30 mg/kg, po measured at 1 hr by rotarod test; format: toxicity, organism-based; design: dose 30 mg/kg, route oral; conditions: in vivo; outline: as §4
Rattus norvegicus [17] = assay: Neurotoxicity in Wistar rat at 30 mg/kg, po measured at 0.5 hrs by rotarod test; format: toxicity, organism-based; design: dose 30 mg/kg, route oral; conditions: in vivo; outline: as §4
Rattus norvegicus [18] = assay: Neurotoxicity in Wistar rat at 30 mg/kg, po measured at 0.25 hrs by rotarod test; format: toxicity, organism-based; design: dose 30 mg/kg, route oral; conditions: in vivo; outline: as §4
Rattus norvegicus [19] = assay: Antiepileptic activity in Wistar rat assessed as protection against maximal electric shock-induced seizures at 30 mg/kg, po measured at 4 hrs; format: functional
Outline: (§5)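 Single oral dose of 30 mg/kg in Wistar rats (100–150 g), tested by MES challenge at 0.25, 0.5, 1, 2 and 4 h.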

Rattus norvegicus [20] = assay: Antiepileptic activity in Wistar rat assessed as protection against maximal electric shock-induced seizures at 30 mg/kg, po measured at 2 hrs; format: functional; outline: as §5
Rattus norvegicus [21] = assay: Antiepileptic activity in Wistar rat assessed as protection against maximal electric shock-induced seizures at 30 mg/kg, po measured at 1 hr; format: functional; outline: as §5
Rattus norvegicus [22] = assay: Antiepileptic activity in Wistar rat assessed as protection against maximal electric shock-induced seizures at 30 mg/kg, po measured at 0.5 hrs; format: functional; outline: as §5
Rattus norvegicus [23] = assay: Antiepileptic activity in Wistar rat assessed as protection against maximal electric shock-induced seizures at 30 mg/kg, po measured at 0.25 hrs; format: functional; outline: as §5
Mus musculus [24] = assay: Neurotoxicity against Swiss albino mouse by rotarod test at 300 mg/kg, ip after 4 hrs; format: toxicity, organism-based; design: dose 300 mg/kg, route intraperitoneal; conditions: in vivo; outline: as §2
Mus musculus [25] = assay: Neurotoxicity against Swiss albino mouse by rotarod test at 300 mg/kg, ip after 0.5 hrs; format: toxicity, organism-based; design: dose 300 mg/kg, route intraperitoneal; conditions: in vivo; outline: as §2
Mus musculus [26] = assay: Neurotoxicity against ip dosed Swiss albino mouse after 4 hrs by rotarod test; format: toxicity, organism-based; conditions: in vivo; outline: as §2
Mus musculus [27] = assay: Antiepileptic activity in Swiss albino mouse assessed as protection against scPTZ-induced seizures at 300 mg/kg, ip measured after 4 hrs; format: functional, organism-based; design: dose 300 mg/kg; outline: as §1

Row | Structure (SMILES) | Activity (Mus musculus [2]) | minimal effective dose (Mus musculus [3]) [mg/kg] | Activity (Rattus norvegicus [5]) | Activity (Rattus norvegicus [6]) | Activity (Mus musculus [7]) | minimal effective dose (Rattus norvegicus [8]) [mg/kg] | minimal effective dose (Mus musculus [9]) [mg/kg] | minimal effective dose (Mus musculus [10]) [mg/kg] | Activity (Rattus norvegicus [14]) | Activity (Rattus norvegicus [15]) | Activity (Rattus norvegicus [16]) | Activity (Rattus norvegicus [17]) | Activity (Rattus norvegicus [18]) | Activity (Rattus norvegicus [19]) [%] | Activity (Rattus norvegicus [20]) [%] | Activity (Rattus norvegicus [21]) [%] | Activity (Rattus norvegicus [22]) [%] | Activity (Rattus norvegicus [23]) [%] | Activity (Mus musculus [24]) | Activity (Mus musculus [25]) | other results
1 | CC(C)=CC/C=C(/C)C/C=N/NC(=O)Nc1nnc(-c2ccccc2O)o1 | inactive | 300 | inactive | inactive | inactive | – | – | – | – | – | – | – | – | – | – | – | – | – | – | – | Activity (Mus musculus [1]): inactive; MTC (Mus musculus [4]): 300 mg/kg
2 | CC(C)=CC/C=C(/C)C/C=N/NC(=O)Nc1nnc(-c2ccc([N+](=O)[O-])cc2)o1 | – | 300 | – | inactive | inactive | 300 | 300 | 100 | Non-toxic | Non-toxic | Non-toxic | Non-toxic | Non-toxic | 50 | 25 | 25 | 0 | 50 | Non-toxic | Non-toxic | Activity (Rattus norvegicus [11]): 32.04 µg; Activity (Rattus norvegicus [12]): 36.72 µg; Activity (Rattus norvegicus [13]): 62.56 µg
3 | CC(C)=CC/C=C(/C)C/C=N/NC(=O)Nc1nnc(-c2ccc(F)cc2)o1 | inactive | 300 | inactive | inactive | inactive | – | 300 | – | – | – | – | – | – | – | – | – | – | – | – | Non-toxic | –
4 | C=C(C)[C@@H]1CC=C(C)/C(=N/NC(=O)Nc2nnc(-c3ccc(O)cc3)o2)C1 | – | 300 | – | inactive | inactive | 300 | 300 | 100 | Non-toxic | 0% | Non-toxic | Non-toxic | Non-toxic | 50 | 0 | 25 | 0 | 25 | Non-toxic | Non-toxic | Activity (Rattus norvegicus [11]): 30.64 µg; Activity (Rattus norvegicus [12]): 43.48 µg; Activity (Rattus norvegicus [13]): 47.42 µg
5 | CC(C)=CC/C=C(/C)C/C=N/NC(=O)Nc1nnc(-c2ccc(C)cc2)o1 | inactive | – | inactive | inactive | inactive | – | 300 | – | – | – | – | – | – | – | – | – | – | – | Non-toxic | Non-toxic | MTC (Mus musculus [26]): 300 mg/kg; Activity (Mus musculus [27]): inactive
6 | C=C(C)[C@@H]1CC=C(C)/C(=N/NC(=O)Nc2nnc(-c3ccccc3)o2)C1 | inactive | – | inactive | inactive | inactive | – | 300 | – | – | – | – | – | – | – | – | – | – | – | – | Non-toxic | MTC (Mus musculus [26]): 300 mg/kg; Activity (Mus musculus [27]): inactive
7 | C=C(C)[C@@H]1CC=C(C)/C(=N/NC(=O)Nc2nnc(-c3ccc(OC)cc3)o2)C1 | inactive | 300 | – | inactive | inactive | 300 | 300 | – | – | – | – | – | – | – | – | – | – | – | Non-toxic | Non-toxic | –
8 | O=C1NC(=O)C(c2ccccc2)(c2ccccc2)N1 [PHENYTOIN] | – | – | – | inactive | inactive | 100 | 30 | 30 | Non-toxic | Non-toxic | Non-toxic | Non-toxic | Non-toxic | 0 | 75 | 50 | 50 | 75 | – | – | MTC (Mus musculus [4]): 100 mg/kg; MTC (Mus musculus [26]): 100 mg/kg; Activity (Mus musculus [27]): inactive
